Target: Epidermal growth factor receptor (Homo sapiens, UniProt P00533)
Experiment: Inhibition of recombinant human wild type GST-tagged EGFR cytoplasmic domain (668 to 1210 residues) expressed in baculovirus using tyr4 peptide as substrate after 1 hr by FRET-based Z'-Lyte assay

Chain of Epidermal growth factor receptor (P00533 whole entry, the tested form may be a part): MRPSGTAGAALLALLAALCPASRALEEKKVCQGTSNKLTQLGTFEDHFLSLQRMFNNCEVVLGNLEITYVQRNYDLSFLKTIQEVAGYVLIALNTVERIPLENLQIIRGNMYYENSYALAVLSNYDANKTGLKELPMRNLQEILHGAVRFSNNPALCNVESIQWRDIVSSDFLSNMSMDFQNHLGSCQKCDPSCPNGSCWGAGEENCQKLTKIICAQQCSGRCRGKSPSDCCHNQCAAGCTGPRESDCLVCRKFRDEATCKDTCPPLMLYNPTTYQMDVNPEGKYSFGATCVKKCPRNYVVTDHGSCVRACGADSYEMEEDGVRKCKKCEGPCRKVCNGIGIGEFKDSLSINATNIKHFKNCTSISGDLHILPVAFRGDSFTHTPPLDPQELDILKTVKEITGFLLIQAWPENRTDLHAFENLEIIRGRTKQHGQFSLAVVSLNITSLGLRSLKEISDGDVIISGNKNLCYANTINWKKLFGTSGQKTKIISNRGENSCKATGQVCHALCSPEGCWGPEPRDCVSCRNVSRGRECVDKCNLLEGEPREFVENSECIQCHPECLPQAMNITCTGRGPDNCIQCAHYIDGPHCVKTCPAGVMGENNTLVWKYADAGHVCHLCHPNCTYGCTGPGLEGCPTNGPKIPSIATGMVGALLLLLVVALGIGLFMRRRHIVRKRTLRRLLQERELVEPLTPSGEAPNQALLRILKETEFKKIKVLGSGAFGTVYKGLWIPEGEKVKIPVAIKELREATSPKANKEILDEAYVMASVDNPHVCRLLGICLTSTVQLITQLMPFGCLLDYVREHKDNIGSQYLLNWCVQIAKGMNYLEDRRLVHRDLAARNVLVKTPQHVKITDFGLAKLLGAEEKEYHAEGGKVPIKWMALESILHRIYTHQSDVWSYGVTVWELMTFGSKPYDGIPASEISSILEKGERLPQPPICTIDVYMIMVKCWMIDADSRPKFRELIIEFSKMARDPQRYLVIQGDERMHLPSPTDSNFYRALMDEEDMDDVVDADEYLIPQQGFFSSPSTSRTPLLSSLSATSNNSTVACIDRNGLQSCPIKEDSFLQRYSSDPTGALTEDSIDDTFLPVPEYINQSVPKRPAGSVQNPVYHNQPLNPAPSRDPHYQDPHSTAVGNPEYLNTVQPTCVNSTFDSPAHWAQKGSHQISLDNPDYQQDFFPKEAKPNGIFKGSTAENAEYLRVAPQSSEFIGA

Compound | IC50 [nM]
CCC(=O)N1CC[C@H](N2C(=O)N(c3ccccc3F)Cc3cnc(Nc4ccc(N5CCN(C)CC5)c(C)c4)nc32)C1 | 17.6
CCC(=O)N1CC[C@H](N2C(=O)N(c3cccc(OC)c3F)Cc3cnc(Nc4ccc(N5CCN(C)CC5)c(C)c4)nc32)C1 | 421
CCC(=O)N1CC[C@H](N2C(=O)N(c3cc(OC)ccc3F)Cc3cnc(Nc4ccc(N(C)CCN(C)C)c(C)c4)nc32)C1 | 1300
CCC(=O)N1CC[C@H](N2C(=O)N(c3cccc(OC)c3Cl)Cc3cnc(Nc4ccc(N5CCN(C)CC5)c(C)c4)nc32)C1 | 413
Cc1cc(Nc2ncc3c(n2)N([C@H]2CCN(C(=O)C4CC4)C2)C(=O)N(c2ccccc2Cl)C3)ccc1N1CCN(C)CC1 | 28.7
CCC(=O)N1CC[C@@H](N2C(=O)N(c3ccccc3Cl)Cc3cnc(Nc4ccc(N5CCN(C)CC5)c(C)c4)nc32)C1 | 23.4
Cc1cc(Nc2ncc3c(n2)N([C@H]2CCN(C(=O)C4CCCCC4)C2)C(=O)N(c2ccccc2Cl)C3)ccc1N1CCN(C)CC1 | 24.9
CCC(=O)N1CC[C@H](N2C(=O)N(c3cccc(OC)c3)Cc3cnc(Nc4ccc(N5CCN(C)CC5)c(C)c4)nc32)C1 | 417
CCC(=O)N1CC[C@H](N2C(=O)N(c3ccc(OC)cc3)Cc3cnc(Nc4ccc(N5CCN(C)CC5)c(C)c4)nc32)C1 | 153
CCC(=O)N1CC[C@H](N2C(=O)N(c3cc(OC)ccc3F)Cc3cnc(Nc4ccc(N5CCN(C)CC5)cc4C)nc32)C1 | 2500
CCC(=O)N1CC[C@H](N2C(=O)N(c3cc(OC)ccc3F)Cc3cnc(Nc4ccc(N5CCN(C6COC6)CC5)c(C)c4)nc32)C1 | 302
CCC(=O)N1CC[C@H](N2C(=O)N(c3cc(OC)ccc3F)Cc3cnc(Nc4ccc(N5CCN(C(C)=O)CC5)c(C)c4)nc32)C1 | 148

More lines, now with the values ahead:

IC50 [nM] | Compound
218 | CCC(=O)N1CC[C@H](N2C(=O)N(c3cc(OC)ccc3F)Cc3cnc(Nc4ccc(N5CC6(CCN(C)CC6)C5)c(C)c4)nc32)C1
35.8 | CCC(=O)N1CC[C@H](N2C(=O)N(c3cccc(F)c3)Cc3cnc(Nc4ccc(N5CCN(C)CC5)c(C)c4)nc32)C1
1600 | CCC(=O)N1CC[C@H](N2C(=O)N(c3cc(OC)ccc3F)Cc3cnc(Nc4ccc(N5CCN(C)CC5)cc4OC)nc32)C1
209 | CCC(=O)N1CC[C@H](N2C(=O)N(c3cc(OC)ccc3F)Cc3cnc(Nc4ccc(N5CCCN(C)CC5)c(C)c4)nc32)C1
8.5 | Cc1cc(Nc2ncc3c(n2)N([C@H]2CCN(C(=O)C(C)C)C2)C(=O)N(c2ccccc2Cl)C3)ccc1N1CCN(C)CC1
1100 | CCC(=O)N1CC[C@H](N2C(=O)N(c3cc(OC)ccc3F)Cc3cnc(Nc4ccc(N5CCN(C)CC5)cc4)nc32)C1
1200 | CCC(=O)N1CC[C@H](N2C(=O)N(c3cc(OC)ccc3F)Cc3cnc(Nc4ccc(N5CCN(C)CC5)c(Cl)c4)nc32)C1
600 | CCC(=O)N1CC[C@H](N2C(=O)N(c3cc(OC)ccc3F)Cc3cnc(Nc4ccc(N5CCN(C)CC5)c(OC)c4)nc32)C1
28.9 | CCCC(=O)N1CC[C@H](N2C(=O)N(c3ccccc3Cl)Cc3cnc(Nc4ccc(N5CCN(C)CC5)c(C)c4)nc32)C1
0.5 | C=CC(=O)N1CC[C@H](N2C(=O)N(c3ccccc3Cl)Cc3cnc(Nc4ccc(N5CCN(C)CC5)c(C)c4)nc32)C1
12.1 | CC(=O)N1CC[C@H](N2C(=O)N(c3ccccc3Cl)Cc3cnc(Nc4ccc(N5CCN(C)CC5)c(C)c4)nc32)C1
888 | CCC(=O)N1CC[C@H](N2C(=O)N(c3cc(OC)ccc3F)Cc3cnc(Nc4ccc(N5C[C@@H](C)N(C)[C@@H](C)C5)c(C)c4)nc32)C1
365 | CCC(=O)N1CC[C@H](N2C(=O)N(c3cccc(C)c3)Cc3cnc(Nc4ccc(N5CCN(C)CC5)c(C)c4)nc32)C1
365 | CCC(=O)N1CC[C@H](N2C(=O)N(c3cc(OC)ccc3F)Cc3cnc(Nc4ccc(N5CCN(C)CC5)c(C(C)C)c4)nc32)C1

Target: Macrophage colony-stimulating factor 1 receptor (Homo sapiens, UniProt P07333)
Sequence (P07333 whole entry, the tested form may be a part): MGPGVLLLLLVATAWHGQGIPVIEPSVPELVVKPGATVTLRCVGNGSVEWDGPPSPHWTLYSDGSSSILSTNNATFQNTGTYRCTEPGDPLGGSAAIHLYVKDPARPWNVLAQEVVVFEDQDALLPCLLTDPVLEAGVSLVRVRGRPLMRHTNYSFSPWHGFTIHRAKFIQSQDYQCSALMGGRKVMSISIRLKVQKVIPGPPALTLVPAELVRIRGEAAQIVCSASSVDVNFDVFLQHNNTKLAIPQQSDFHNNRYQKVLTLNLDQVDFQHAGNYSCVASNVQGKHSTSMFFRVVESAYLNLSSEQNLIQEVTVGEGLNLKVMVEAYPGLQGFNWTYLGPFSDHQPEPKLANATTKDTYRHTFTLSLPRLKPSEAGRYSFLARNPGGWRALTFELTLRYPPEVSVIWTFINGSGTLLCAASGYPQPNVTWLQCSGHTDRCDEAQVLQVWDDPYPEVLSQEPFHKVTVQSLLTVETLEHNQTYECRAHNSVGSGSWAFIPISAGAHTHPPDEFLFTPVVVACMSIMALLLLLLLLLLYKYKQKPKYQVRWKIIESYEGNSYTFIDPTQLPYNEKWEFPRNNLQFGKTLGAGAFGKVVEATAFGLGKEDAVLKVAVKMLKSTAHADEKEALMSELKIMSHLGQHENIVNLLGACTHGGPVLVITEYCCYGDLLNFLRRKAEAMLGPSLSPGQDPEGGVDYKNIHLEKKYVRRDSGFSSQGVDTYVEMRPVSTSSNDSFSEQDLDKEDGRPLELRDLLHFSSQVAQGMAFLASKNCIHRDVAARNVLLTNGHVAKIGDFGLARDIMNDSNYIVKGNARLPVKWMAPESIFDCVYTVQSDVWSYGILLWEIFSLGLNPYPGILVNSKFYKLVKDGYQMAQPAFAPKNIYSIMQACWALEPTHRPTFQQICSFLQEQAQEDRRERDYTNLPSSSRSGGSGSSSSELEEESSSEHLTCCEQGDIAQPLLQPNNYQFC
Experiment: Inhibition of recombinant human His-tagged CSF1R cytoplasmic domain (538 to 910 residues) expressed in baculovirus using tyr4 peptide as substrate after 1 hr by FRET-based Z'-Lyte assay
Outline: (§1)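 Z′-Lyte FRET assay with CSF1R or EGFR and 2 μM Tyr4 peptide substrate in 1× kinase buffer. ATP was supplied as a 100 μM solution, a stock and not the final concentration. Compounds were 3-fold serially diluted in DMSO. Reaction ran 1 h at room temperature, followed by 1 h development and a stop reagent. Phospho-peptide, no-ATP and DMSO controls were included. IC50 by curve fitting; mean of at least three independent experiments.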

Compound | IC50 [nM]
CCC(=O)N1CC[C@H](N2C(=O)N(c3ccccc3F)Cc3cnc(Nc4ccc(N5CCN(C)CC5)c(C)c4)nc32)C1 | 5.2
CCC(=O)N1CC[C@H](N2C(=O)N(c3cccc(OC)c3F)Cc3cnc(Nc4ccc(N5CCN(C)CC5)c(C)c4)nc32)C1 | 4.5
CCC(=O)N1CC[C@H](N2C(=O)N(c3cc(OC)ccc3F)Cc3cnc(Nc4ccc(N(C)CCN(C)C)c(C)c4)nc32)C1 | 10.3
CCC(=O)N1CC[C@H](N2C(=O)N(c3cccc(OC)c3Cl)Cc3cnc(Nc4ccc(N5CCN(C)CC5)c(C)c4)nc32)C1 | 4.4
Cc1cc(Nc2ncc3c(n2)N([C@H]2CCN(C(=O)C4CC4)C2)C(=O)N(c2ccccc2Cl)C3)ccc1N1CCN(C)CC1 | 20.7
CCC(=O)N1CC[C@@H](N2C(=O)N(c3ccccc3Cl)Cc3cnc(Nc4ccc(N5CCN(C)CC5)c(C)c4)nc32)C1 | 20.9
Cc1cc(Nc2ncc3c(n2)N([C@H]2CCN(C(=O)C4CCCCC4)C2)C(=O)N(c2ccccc2Cl)C3)ccc1N1CCN(C)CC1 | 30.6
CCC(=O)N1CC[C@H](N2C(=O)N(c3cccc(OC)c3)Cc3cnc(Nc4ccc(N5CCN(C)CC5)c(C)c4)nc32)C1 | 4.5
CCC(=O)N1CC[C@H](N2C(=O)N(c3ccc(OC)cc3)Cc3cnc(Nc4ccc(N5CCN(C)CC5)c(C)c4)nc32)C1 | 5.8
CCC(=O)N1CC[C@H](N2C(=O)N(c3cc(OC)ccc3F)Cc3cnc(Nc4ccc(N5CCN(C)CC5)cc4C)nc32)C1 | 20.2
CCC(=O)N1CC[C@H](N2C(=O)N(c3cc(OC)ccc3F)Cc3cnc(Nc4ccc(N5CCN(C6COC6)CC5)c(C)c4)nc32)C1 | 3.4
CCC(=O)N1CC[C@H](N2C(=O)N(c3cc(OC)ccc3F)Cc3cnc(Nc4ccc(N5CCN(C(C)=O)CC5)c(C)c4)nc32)C1 | 25.9

Next, values leading:

IC50 [nM] | Compound
6.5 | CCC(=O)N1CC[C@H](N2C(=O)N(c3cc(OC)ccc3F)Cc3cnc(Nc4ccc(N5CC6(CCN(C)CC6)C5)c(C)c4)nc32)C1
15.2 | CCC(=O)N1CC[C@H](N2C(=O)N(c3cccc(F)c3)Cc3cnc(Nc4ccc(N5CCN(C)CC5)c(C)c4)nc32)C1
30.4 | CCC(=O)N1CC[C@H](N2C(=O)N(c3cc(OC)ccc3F)Cc3cnc(Nc4ccc(N5CCN(C)CC5)cc4OC)nc32)C1
4.9 | CCC(=O)N1CC[C@H](N2C(=O)N(c3cc(OC)ccc3F)Cc3cnc(Nc4ccc(N5CCCN(C)CC5)c(C)c4)nc32)C1
6.7 | Cc1cc(Nc2ncc3c(n2)N([C@H]2CCN(C(=O)C(C)C)C2)C(=O)N(c2ccccc2Cl)C3)ccc1N1CCN(C)CC1
13.6 | CCC(=O)N1CC[C@H](N2C(=O)N(c3cc(OC)ccc3F)Cc3cnc(Nc4ccc(N5CCN(C)CC5)cc4)nc32)C1
14.8 | CCC(=O)N1CC[C@H](N2C(=O)N(c3cc(OC)ccc3F)Cc3cnc(Nc4ccc(N5CCN(C)CC5)c(Cl)c4)nc32)C1
5.8 | CCC(=O)N1CC[C@H](N2C(=O)N(c3cc(OC)ccc3F)Cc3cnc(Nc4ccc(N5CCN(C)CC5)c(OC)c4)nc32)C1
10.1 | CCCC(=O)N1CC[C@H](N2C(=O)N(c3ccccc3Cl)Cc3cnc(Nc4ccc(N5CCN(C)CC5)c(C)c4)nc32)C1
30 | C=CC(=O)N1CC[C@H](N2C(=O)N(c3ccccc3Cl)Cc3cnc(Nc4ccc(N5CCN(C)CC5)c(C)c4)nc32)C1
5.5 | CC(=O)N1CC[C@H](N2C(=O)N(c3ccccc3Cl)Cc3cnc(Nc4ccc(N5CCN(C)CC5)c(C)c4)nc32)C1
7.8 | CCC(=O)N1CC[C@H](N2C(=O)N(c3cc(OC)ccc3F)Cc3cnc(Nc4ccc(N5C[C@@H](C)N(C)[C@@H](C)C5)c(C)c4)nc32)C1
16.4 | CCC(=O)N1CC[C@H](N2C(=O)N(c3cccc(C)c3)Cc3cnc(Nc4ccc(N5CCN(C)CC5)c(C)c4)nc32)C1
25.8 | CCC(=O)N1CC[C@H](N2C(=O)N(c3cc(OC)ccc3F)Cc3cnc(Nc4ccc(N5CCN(C)CC5)c(C(C)C)c4)nc32)C1

Species: Homo sapiens
Experiment: Selectivity ratio of IC50 for recombinant human wild type GST-tagged EGFR cytoplasmic domain (668 to 1210 residues) expressed in baculovirus to IC50 for recombinant human His-tagged CSF1R cytoplasmic domain (538 to 910 residues) expressed in baculovirus
Outline: as §1

Ratio IC50 | Compound
99 to 200 | CCC(=O)N1CC[C@H](N2C(=O)N(c3cccc(OC)c3F)Cc3cnc(Nc4ccc(N5CCN(C)CC5)c(C)c4)nc32)C1
99 to 200 | CCC(=O)N1CC[C@H](N2C(=O)N(c3cccc(OC)c3Cl)Cc3cnc(Nc4ccc(N5CCN(C)CC5)c(C)c4)nc32)C1
92 | CCC(=O)N1CC[C@H](N2C(=O)N(c3cccc(OC)c3)Cc3cnc(Nc4ccc(N5CCN(C)CC5)c(C)c4)nc32)C1
